Experimental data published in publication PMC6399515 (Insect Biochemistry and Molecular Biology, 2016).

Tests used:
CYP6P3 = biological target: T1, CYP6P3 (Anopheles gambiae, UniProt Q8T632); experiment: Reciprocal IC50 of CYP6P3 metabolism of PPF and permethrin; type: biochemical
T1 sequence (Q8T632 1-509): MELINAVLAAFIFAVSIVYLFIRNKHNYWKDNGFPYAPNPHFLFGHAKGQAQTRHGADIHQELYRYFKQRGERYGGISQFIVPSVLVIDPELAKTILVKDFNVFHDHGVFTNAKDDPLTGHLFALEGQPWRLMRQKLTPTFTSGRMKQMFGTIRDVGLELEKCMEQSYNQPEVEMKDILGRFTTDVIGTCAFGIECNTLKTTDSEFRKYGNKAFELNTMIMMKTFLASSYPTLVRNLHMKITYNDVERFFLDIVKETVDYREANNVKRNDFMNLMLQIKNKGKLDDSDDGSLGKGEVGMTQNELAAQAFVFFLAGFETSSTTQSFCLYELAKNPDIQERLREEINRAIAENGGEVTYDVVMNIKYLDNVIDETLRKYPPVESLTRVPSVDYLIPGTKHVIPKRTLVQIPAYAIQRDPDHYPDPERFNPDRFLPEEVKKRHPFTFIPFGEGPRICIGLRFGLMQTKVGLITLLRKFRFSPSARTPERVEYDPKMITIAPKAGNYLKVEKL
T1 sequence (Q86QH5 1-679 partner): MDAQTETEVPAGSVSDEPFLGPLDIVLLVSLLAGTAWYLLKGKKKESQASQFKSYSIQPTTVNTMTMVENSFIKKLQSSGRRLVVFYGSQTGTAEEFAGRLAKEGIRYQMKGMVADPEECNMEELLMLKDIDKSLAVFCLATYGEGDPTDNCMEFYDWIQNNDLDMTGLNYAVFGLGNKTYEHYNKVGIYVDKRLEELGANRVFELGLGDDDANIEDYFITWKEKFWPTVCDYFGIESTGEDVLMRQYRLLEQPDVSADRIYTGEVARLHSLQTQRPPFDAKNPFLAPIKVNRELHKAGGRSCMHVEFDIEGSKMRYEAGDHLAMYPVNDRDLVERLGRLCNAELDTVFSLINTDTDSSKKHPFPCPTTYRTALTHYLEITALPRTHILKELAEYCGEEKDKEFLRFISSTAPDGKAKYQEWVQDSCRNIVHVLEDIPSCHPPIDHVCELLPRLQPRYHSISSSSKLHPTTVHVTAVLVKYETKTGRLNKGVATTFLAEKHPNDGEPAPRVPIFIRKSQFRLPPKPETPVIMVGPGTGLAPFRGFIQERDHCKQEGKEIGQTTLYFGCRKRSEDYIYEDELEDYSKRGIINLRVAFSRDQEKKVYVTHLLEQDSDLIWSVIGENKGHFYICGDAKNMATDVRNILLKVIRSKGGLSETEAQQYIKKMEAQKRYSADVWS
T1 sequence (Q86QH4 1-128 partner): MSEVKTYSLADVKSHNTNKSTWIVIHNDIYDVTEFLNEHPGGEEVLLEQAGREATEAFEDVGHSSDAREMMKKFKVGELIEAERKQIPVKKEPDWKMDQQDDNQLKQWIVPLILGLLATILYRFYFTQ
Procedure, shortened: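 CYP6P3 was expressed with AgCPR in E. coli JM109 membranes, with b5 added at 10:1 b5:P450. Reactions ran at 30 °C for 90 min with shaking: 0.1 μM P450, 1.0 μM b5, 0.2 M Tris-HCl pH 7.4, 0.25 mM MgCl2, NADPH-regenerating system. PPF (0–1.6 mM) or permethrin (0–3.2 mM) was titrated against the other at fixed 20 μM. Substrate loss was read by C18 HPLC at 232 nm, triplicate controls.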

CYP6P family and CYP6Z2 = conditions: Anopheles gambiae, pH 7.4
[1] = tested on: An. gambiae Tiassalé strain; experiment: Glass tube assay, ovary development of adult females, Tiassalé strain; type: in vivo, Anopheles gambiae
Procedure, shortened: (§1)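 Borosilicate glass tubes were coated with PPF at 0.55, 2.75 or 5.5 mg/m2, with an acetone-only tube as control, and used the day they were made. Per concentration, two groups of fifteen 5–7-day-old females (n = 30) were acclimated 60 min, then exposed 3 min. They were held 24 h on 10% sucrose, then five days in the insectary. Ovaries were dissected and scored normal or abnormal.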

[2] = tested on: An. gambiae Kisumu strain; experiment: Glass tube assay, ovary development of adult females, Kisumu strain; type: in vivo, Anopheles gambiae
Procedure, shortened: as §1

CYP6P2 = biological target: T2, CYP6P2 (Anopheles gambiae, UniProt Q8T629, V81I); experiment: biochemical
T2 sequence (Q8T629 1-507 V81I): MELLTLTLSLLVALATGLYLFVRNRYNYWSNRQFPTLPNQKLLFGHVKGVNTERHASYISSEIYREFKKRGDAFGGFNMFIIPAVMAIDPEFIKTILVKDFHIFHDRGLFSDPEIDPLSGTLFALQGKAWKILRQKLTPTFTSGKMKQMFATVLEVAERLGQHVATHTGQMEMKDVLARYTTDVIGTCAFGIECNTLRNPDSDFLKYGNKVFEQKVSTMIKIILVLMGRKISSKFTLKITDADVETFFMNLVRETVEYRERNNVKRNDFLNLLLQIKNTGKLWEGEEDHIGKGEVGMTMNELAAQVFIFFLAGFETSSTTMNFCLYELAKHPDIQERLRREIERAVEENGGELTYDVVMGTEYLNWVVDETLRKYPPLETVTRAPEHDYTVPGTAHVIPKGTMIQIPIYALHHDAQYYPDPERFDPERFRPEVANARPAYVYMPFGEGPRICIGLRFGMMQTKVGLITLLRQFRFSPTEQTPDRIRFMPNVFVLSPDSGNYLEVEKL
T2 sequence (Q7QFI3 1-587 partner): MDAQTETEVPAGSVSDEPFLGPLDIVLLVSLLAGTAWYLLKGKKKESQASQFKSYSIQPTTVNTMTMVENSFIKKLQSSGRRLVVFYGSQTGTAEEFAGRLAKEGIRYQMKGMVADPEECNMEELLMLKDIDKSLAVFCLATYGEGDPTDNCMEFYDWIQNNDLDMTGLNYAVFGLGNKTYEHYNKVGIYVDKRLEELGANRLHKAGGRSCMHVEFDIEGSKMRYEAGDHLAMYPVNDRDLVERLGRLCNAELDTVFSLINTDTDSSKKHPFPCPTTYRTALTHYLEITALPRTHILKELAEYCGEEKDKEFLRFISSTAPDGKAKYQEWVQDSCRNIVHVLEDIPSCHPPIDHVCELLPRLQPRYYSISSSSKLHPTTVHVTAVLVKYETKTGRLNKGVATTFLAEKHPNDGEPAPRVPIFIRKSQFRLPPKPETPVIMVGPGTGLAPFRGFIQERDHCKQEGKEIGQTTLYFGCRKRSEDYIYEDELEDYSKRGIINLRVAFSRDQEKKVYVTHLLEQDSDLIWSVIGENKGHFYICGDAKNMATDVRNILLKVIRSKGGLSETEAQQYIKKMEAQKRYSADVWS
T2 sequence (Q86QH4 1-128 partner): T1 sequence (Q86QH4 1-128 partner)

[3] = 3 min exposure, half of 5.5 mg/m^2

Compound | IC50 (CYP6P3) [µM] | PPF depletion (CYP6P family and CYP6Z2) | mosquitoes sterilized ([1]; 3 min exposure to 5.5 mg/m^2) [%] | impact on ovary development [1, 3] | mosquitoes sterilized ([2]; 3 min exposure to 5.5 mg/m^2) | mosquitoes sterilized [2, 3] [%] | IC50 (CYP6P2; IC50 of DEF metabolism) [µM] | IC50 (CYP6P2; category of inhibition of DEF metabolism) [µM] | strength of inhibition relative to PPF (mosquito P450s)
CC(COc1ccc(Oc2ccccc2)cc1)Oc1ccccn1 (centres unmarked) [PPF, pyriproxyfen] | 92.7 | 58–100% | 75 | no impact | completely sterilized | 76 | 9.95 | 1 to 10 | 
CC1(C)C(C=C(Cl)Cl)C1C(=O)OCc1cccc(Oc2ccccc2)c1 (mixture of isomers) [Permethrin, 3-phenoxybenzyl (1R,S)-cis,trans-3-(2,2-dichlorovinyl)-2,2-dimethylcyclopropanecarboxylate] | 61.2 |  |  |  |  |  | 8.61 |  | 2–3 fold
